The values that follow come from ChEMBL document CHEMBL4145611, “Discovery of Marinoquinolines as Potent and Fast-Acting Plasmodium falciparum Inhibitors with in Vivo Activity” (J Med Chem, 2018).

The subject of series [1] is Plasmodium falciparum. The series is described as follows: Antiplasmodial activity against chloroquine-sensitive blood parasite forms of Plasmodium falciparum 3D7 infected in RBC by SYBR green assay. The settings on record: 3D7, Erythrocyte. In kind it is functional, organism-based. The method, boiled down:
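3D7 blood-stage cultures, sorbitol-synchronized twice beforehand, used at 5-10% parasitemia with >80% rings, diluted to 0.5% parasitemia and 2% hematocrit with graded compound (0.05% DMSO), triplicate; artesunate and chloroquine controls. SYBR green I lysis-buffer fluorescence at 485/535 nm; IC50 from curve fit relative to drug-free medium.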

The test system of the next series is HepG2. Description: Cytotoxicity against human HepG2 cells assessed as reduction in cell viability after 24 hrs by MTT assay. In kind it is cell-based. Particulars: HepG2, 24 h. The method, boiled down: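 HepG2 cells in RPMI-1640 with 10% heat-inactivated serum, seeded 5×10^3 per well, allowed to adhere 18 h at 37 °C, then exposed to compound (400–6.2 µM) for 24 h at 37 °C, 5% CO2. MTT (5 mg/mL) for 3 h, formazan dissolved in DMSO, absorbance 570 nm with 630 nm background; viability as percent of untreated control.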
On the technique in general: Tetrazolium dyes change colour on reduction, which living cells bring about.

Series [2] is described as follows: Therapeutic index, ratio of EC50 for human HepG2 cells to IC50 for chloroquine-sensitive blood parasite forms of Plasmodium falciparum 3D7. Particulars: read-out: TI. The format is toxicity.
The subject of series [3] is Plasmodium falciparum. The series is described as follows: Plasmodicidal activity against Plasmodium falciparum 3D7A infected in erythrocytes assessed as parasite survival at 10 times IC50 pre-incubated for 24 hrs followed by compound washout and measured after 24 hrs by […] incorporation assay (reference value: 100%). The format is functional.
The subject of series [4] is Plasmodium falciparum. Description: Plasmodicidal activity against Plasmodium falciparum 3D7A infected in erythrocytes assessed as parasite survival at 10 times IC50 pre-incubated for 48 hrs followed by compound washout and measured after 24 hrs by […] incorporation assay (reference value: 100%). In kind it is functional.

Where only a bound is given, the exact number is not on record here.

By EC50 is commonly meant the concentration giving half of the maximal effect. Take `COc1ccc2c(c1)nc(C)c1[nH]cc(Br)c12`: the IC50 with Plasmodium falciparum [1] (read-out: IC50) was found to be 5.4 µM. The EC50 in the series with HepG2 was greater than 250 µM. The selectivity ratio in series [2] is greater than 46.
The corresponding values for `c1ccc2[nH]c(-c3nc4ccccc4c4cc[nH]c34)cc2c1` are 4.8 µM, 746 µM and 155.
The corresponding values for `COC(=O)c1ccc(-c2nc3cc(OC)ccc3c3cc[nH]c23)cc1` are 1.3 µM, greater than 250 µM and greater than 192.
The like results for `CCc1nc2ccccc2c2cc[nH]c12` were, in that order, 7.3 µM, 151 µM and 21.
Regarding `Brc1ccc2c(c1)nc(-c1c[nH]c3ccccc13)c1[nH]ccc12`, the IC50 with Plasmodium falciparum [1] (read-out: IC50) was determined as 7.9 µM. In the series with HepG2, the EC50 is greater than 250 µM. Besides, the selectivity ratio in series [2] was greater than 32.
In the case of `Nc1ccc(-c2nc3ccccc3c3cc[nH]c23)cc1`, the IC50 in the series with Plasmodium falciparum [1] (read-out: IC50) came to 7.7 µM. In the series with HepG2, the EC50 is 41 µM. In addition, in series [2], the selectivity ratio is 5.
On to `COc1ccc2c(c1)nc(-c1ccc(C(=O)O)cc1)c1[nH]ccc12`, for which the IC50 with Plasmodium falciparum [1] (read-out: IC50) is greater than 10 µM.
As to `COC(=O)c1ccc(-c2nc3ccccc3c3cc[nH]c23)cc1`, the IC50 was 4 µM with Plasmodium falciparum [1] (read-out: IC50) and 3.98 µM in the series on Plasmodium falciparum [1] (read-out: pIC50 (converted)). Further, the EC50 in the series with HepG2 is greater than 250 µM. In series [2], the selectivity ratio is greater than 63.
For `O=C1C(O)=C([C@H]2CC[C@H](c3ccc(Cl)cc3)CC2)C(=O)c2ccccc21` [ATOVAQUONE], the Survival is listed as 68% in the series with Plasmodium falciparum [3] and 40% in the series on Plasmodium falciparum [4].
For the molecule `COc1ccc2c(c1)nc(Cc1ccccc1)c1[nH]ccc12`, the IC50 in the series with Plasmodium falciparum [1] (read-out: IC50) worked out at 14.3 µM. For the same molecule, the EC50 in the series on HepG2 was determined as 478 µM. The selectivity ratio in series [2] came to 33.
On to `Brc1ccc2[nH]cc(-c3nc4ccccc4c4cc[nH]c34)c2c1`, for which the IC50 with Plasmodium falciparum [1] (read-out: IC50) and in the series with Plasmodium falciparum [1] (read-out: pIC50 (converted)) was 12.3 µM throughout. Moreover, the EC50 with HepG2 was 93 µM. For the same molecule, the selectivity ratio in series [2] is 8.
Turning to `COc1ccc2c(c1)nc(-c1ccccc1)c1[nH]cc(Br)c12`, the IC50 with Plasmodium falciparum [1] (read-out: IC50) amounted to 2.1 µM. In the series on HepG2, the EC50 was found to be 111 µM. Besides, the selectivity ratio in series [2] was determined as 53.
The like results for `CN(C)c1ccc(-c2nc3ccccc3c3cc[nH]c23)cc1` were, in that order, 5.8 µM, greater than 600 µM and greater than 104.
The corresponding values for `c1ccc(-c2nc3ccccc3c3cc[nH]c23)cc1` are 9.9 µM, greater than 750 µM and greater than 75.
The corresponding values for `COc1cc(-c2nc3ccccc3c3cc[nH]c23)cc(OC)c1OC` are 9.2 µM, 99 µM and 11.
Take `COc1ccc(-c2nc3ccccc3c3cc[nH]c23)cc1`: the IC50 with Plasmodium falciparum [1] (read-out: IC50) came out at 6.7 µM. In addition, the EC50 with HepG2 is greater than 250 µM. Also, the selectivity ratio in series [2] is greater than 37.
In the case of `Brc1ccc(-c2nc3ccccc3c3cc[nH]c23)cc1`, the IC50 in the series on Plasmodium falciparum [1] (read-out: IC50) was greater than 10 µM.
Regarding `COc1ccc2c(c1)nc(-c1ccccc1)c1[nH]ccc12`, the IC50 with Plasmodium falciparum [1] (read-out: IC50) was 2.4 µM. Further, the EC50 with HepG2 is 60 µM. Besides, the selectivity ratio in series [2] was 25.
For `CCc1nc2cc(OC)ccc2c2cc[nH]c12`, the IC50 in the series with Plasmodium falciparum [1] (read-out: IC50) was greater than 10 µM.
Consider `c1ccc(Cc2nc3ccccc3c3cc[nH]c23)cc1` [MARINOQUINOLINE C], for which the IC50 in the series with Plasmodium falciparum [1] (read-out: IC50) is greater than 10 µM.
As for `c1ccc2c(c1)nc(-c1c[nH]c3ccccc13)c1[nH]ccc12` [MARINOQUINOLINE E], the IC50 with Plasmodium falciparum [1] (read-out: IC50) came to 10.4 µM. The EC50 with HepG2 was greater than 750 µM. Further, the selectivity ratio in series [2] is greater than 72.
The corresponding values for `COc1ccc2c(c1)nc(-c1ccc([N+](=O)[O-])cc1)c1[nH]ccc12` are 1.9 µM, 144 µM and 76.
In the case of `COc1cc(OC)cc(-c2nc3cc(OC)ccc3c3cc[nH]c23)c1`, the IC50 in the series with Plasmodium falciparum [1] (read-out: IC50) and with Plasmodium falciparum [1] (read-out: pIC50 (converted)) was 1 µM throughout. In the series on HepG2, the EC50 was greater than 250 µM. The selectivity ratio in series [2] is greater than 250.
Consider `COc1ccc2c(c1)nc(C)c1[nH]ccc12`, for which, in the series with Plasmodium falciparum [1] (read-out: IC50), the IC50 is 10.5 µM. For the same molecule, in the series with HepG2, the EC50 is greater than 750 µM. In addition, the selectivity ratio in series [2] is greater than 71.
Regarding `COc1ccc2c(c1)nc(-c1ccc(N(C)C)cc1)c1[nH]ccc12`, the IC50 in the series with Plasmodium falciparum [1] (read-out: IC50) was 0.4 µM. In the series with HepG2, the EC50 turned out to be 20 µM. Also, in series [2], the selectivity ratio was determined as 50.
On to `C[C@H]1[C@H](OC(=O)CCC(=O)O)O[C@@H]2O[C@@]3(C)CC[C@H]4[C@H](C)CC[C@@H]1[C@@]24OO3` [ARTESUNATE], for which the Survival was determined as 14% in the series on Plasmodium falciparum [3] and 5% with Plasmodium falciparum [4].
In the case of `Brc1c[nH]c2c(-c3c[nH]c4ccccc34)nc3ccccc3c12`, the IC50 in the series with Plasmodium falciparum [1] (read-out: IC50) is greater than 10 µM.
For the molecule `COc1cc(OC)cc(-c2nc3ccccc3c3cc[nH]c23)c1`, in the series on Plasmodium falciparum [1] (read-out: IC50), the IC50 is 4.9 µM. Besides, the EC50 in the series on HepG2 was greater than 250 µM. Moreover, the selectivity ratio in series [2] is greater than 51.
In the case of `Cc1nc2ccccc2c2cc[nH]c12` [MARINOQUINOLINE A], in the series on Plasmodium falciparum [1] (read-out: IC50), the IC50 was greater than 10 µM.
Turning to `O=C(O)c1ccc(-c2nc3ccccc3c3cc[nH]c23)cc1`, the IC50 in the series on Plasmodium falciparum [1] (read-out: IC50) came out at 12.1 µM. Also, the EC50 in the series on HepG2 amounted to 82 µM. In series [2], the selectivity ratio was found to be 7.
On to `Clc1ccc(-c2nc3ccccc3c3cc[nH]c23)cc1`, for which the IC50 with Plasmodium falciparum [1] (read-out: IC50) amounted to 10.5 µM. In addition, in the series on HepG2, the EC50 was greater than 250 µM. Besides, the selectivity ratio in series [2] was greater than 24.
As for `O=[N+]([O-])c1ccc(-c2nc3ccccc3c3cc[nH]c23)cc1`, the IC50 in the series with Plasmodium falciparum [1] (read-out: IC50) is greater than 10 µM.
For `COc1ccc2c(c1)nc(-c1ccc(N)cc1)c1[nH]ccc12`, the IC50 in the series on Plasmodium falciparum [1] (read-out: IC50) worked out at 1.3 µM. For the same molecule, the EC50 in the series on HepG2 was greater than 750 µM. Besides, the selectivity ratio in series [2] was greater than 576.
Turning to `CCc1nc(N)nc(N)c1-c1ccc(Cl)cc1` [PYRIMETHAMINE], the figures for the Survival with Plasmodium falciparum [3] and with Plasmodium falciparum [4] were 55% and 11%, respectively.
On to `COc1ccc2c(c1)nc(-c1c[nH]c3ccccc13)c1[nH]ccc12`, for which the IC50 in the series with Plasmodium falciparum [1] (read-out: IC50) is 0.061 µM; with Plasmodium falciparum [1] (read-out: pIC50 (converted)) it was 0.0617 µM. For the same molecule, the EC50 with HepG2 was found to be 20 µM. Also, the selectivity ratio in series [2] came to 328.
With `COc1ccc2c(c1)nc(-c1ccc(NC(C)=O)cc1)c1[nH]ccc12`, the IC50 with Plasmodium falciparum [1] (read-out: IC50) and with Plasmodium falciparum [1] (read-out: pIC50 (converted)) was greater than 10 µM in each case.
`Brc1ccc2c(-c3nc4ccccc4c4cc[nH]c34)c[nH]c2c1`: in the series with Plasmodium falciparum [1] (read-out: IC50), the IC50 turned out to be 6.2 µM. Moreover, in the series on HepG2, the EC50 was determined as 42 µM. Moreover, the selectivity ratio in series [2] was found to be 7.
The like results for `CC(C)Cc1nc2ccccc2c2cc[nH]c12` were, in that order, 4.1 µM, greater than 250 µM and greater than 61.
